# Measurements gathered from unrelated publications.
# Each line is one published result; the experiments were not run side by side.
# Target: Histamine H2 receptor (HRH2, Homo sapiens, UniProt P25021)
# Tested at: 10 µM
SMILES,test,endpoint,result
CC(C)Cn1cnc2c(N)nc3ccccc3c21,"ligand displacement, radioligand",inhibition,63%
COc1ccc(S(=O)(=O)N2CCCCC2)cc1C,"ligand displacement, radioligand",inhibition,< 30%
Cn1cncc1[C@@](O)(COc1ccc(C#N)cc1-c1ccc(OC(F)(F)F)cc1)c1ccc(C#N)cc1,ligand displacement,inhibition,5.38%
CC(C)N1CCC[C@H]1CNC(=O)c1cn(C2CCCC2)c(=O)c2c1c1ccccc1n2C,"ligand displacement, radioligand",inhibition,25%
CCN(CC)CCCC[C@H](NC(=O)[C@H](CC(C)C)NC(=O)[C@H](C)NC(=O)[C@H](Cc1ccccc1)NC(=O)c1ccc(C(C)(C)C)cc1)C(=O)N[C@@H](CO)C(=O)OC,"ligand displacement, radioligand",inhibition,1%
Clc1ccc2c(C3CCN(CCc4c[nH]c5ccccc45)CC3)c[nH]c2c1,"ligand displacement, radioligand",inhibition,53%
CCCCCCCCCCCC(=O)OC[C@@H](COP(=O)(O)OCCNC(=O)c1ccc(Cn2c(=O)[nH]c3c(N)nc(OCCOC)nc32)cc1)OC(=O)CCCCCCCCCCC,"ligand displacement, radioligand",inhibition,40%
c1ccc(C(NCCNC(c2ccccc2)c2ccccc2)c2ccccc2)cc1,cell-free assay,inhibition,99%
COCc1c(-c2cc3cc(C)cc(OC)c3s2)c2c(N)ncnn2c1CN1CCNC(=O)C1,"ligand displacement, radioligand",inhibition,-8%
Nc1ncc(-c2nc(N3CCOCC3)nc(N3CCOCC3)n2)c(C(F)F)n1,"cell-free assay, radioligand",remaining signal,106%
C[C@H](C(=O)N[C@H]1COc2ccccc2[C@@H]1S(C)(=O)=O)c1ccc(F)cc1,cell-free assay,inhibition,-11%
N#CC1(c2ccccn2)CCN(Cc2cc(C(=O)O)c(=O)n3ccccc23)CC1,cell-free assay,inhibition,11.7%
